Experimental data collected from several papers.
Protocols differ between the studies behind these lines.
LATS1: Serine/threonine-protein kinase LATS1 (LATS1, Homo sapiens, UniProt O95835)
SLC18A2: Synaptic vesicular amine transporter (SLC18A2, Homo sapiens, UniProt Q05940)
gag-pol reverse transcriptase: Gag-Pol polyprotein, reverse transcriptase (gag-pol, Human immunodeficiency virus 1, UniProt P03366)
CA2: Carbonic anhydrase 2 (CA2, Homo sapiens, UniProt P00918)

Structure (SMILES) | target | test | system | conditions | IC50 [nM]
CC1CNCCC1(O)c1ccc(-c2ccnc3[nH]cc(F)c23)cc1 (stereo not shown) | LATS1 | target engagement in cells, BRET |  |  | 2210
CC(C)(C)NC(=O)C1CCN(Cc2cccc(/N=N/c3ccccc3)c2)CC1 | Atypical chemokine receptor 3 (ACKR3, Homo sapiens, UniProt P25106) | ligand displacement, BRET |  |  | 1000
CCCCN(CCCC)CCC(O)c1cc2c(Cl)cc(Cl)cc2c2cc(C(F)(F)F)ccc12 (stereo not shown) | SLC18A2 | transporter uptake, inhibitor, radiometric |  | cell membranes | 940
CCOC(=O)c1c(N(CC)CC)c2c([nH]c1=O)CCC2 | gag-pol reverse transcriptase | enzyme activity, inhibitor |  |  | > 100000
O=C1Nc2ccc(Cl)cc2[C@@](C#CC2CC2)(C(F)(F)F)O1 | SLC18A2 | transporter uptake, inhibitor |  |  | 6120
CCOC(=O)c1c(NCCCN)c2c([nH]c1=O)CCC2 | gag-pol reverse transcriptase | enzyme activity, inhibitor |  |  | > 100000
C[C@@H]1CNC[C@H](C)[C@@]1(O)c1ccc(-c2ccnc3[nH]cc(F)c23)cc1 | LATS1 | target engagement in cells, BRET |  |  | 518
[H]/N=C(/N)c1ccc(NCc2nc3cc(C(=O)N(CCC(=O)O)c4ccccn4)ccc3n2C)cc1 | Plasminogen (PLG, Homo sapiens, UniProt P00747) | enzyme activity, inhibitor, absorbance |  |  | 1700
O=C(c1ccc(OCCN2CCCCC2)cc1)c1c(-c2ccc(O)cc2)sc2cc(O)ccc12 | SLC18A2 | transporter uptake, inhibitor, radiometric |  | cell membranes | 127
CCOC(=O)c1c(NCCO)c2c([nH]c1=O)CCC2 | gag-pol reverse transcriptase | enzyme activity, inhibitor |  |  | > 100000
O=C1/C(=C/c2ccc3ccccc3c2O)NC(=S)N1c1ccccc1 | Receptor tyrosine-protein kinase erbB-2 (ERBB2, Homo sapiens, UniProt P04626) | enzyme activity, inhibitor, ELISA |  |  | 197
C[C@@H]1CC[C@@]2(OC1)O[C@H]1C[C@H]3[C@@H]4CC[C@H]5C[C@@H](O)CC[C@]5(C)[C@H]4CC(=O)[C@]3(C)[C@H]1[C@@H]2C | UDP-glucuronosyltransferase 1A4 (UGT1A4, Homo sapiens, UniProt P22310) | enzyme activity, inhibitor | human, liver microsomes |  | 2230
Clc1ccc(C2(c3ccc(-c4cn[nH]c4)cc3)CCNCC2)cc1 | LATS1 | target engagement in cells, BRET |  |  | 8870
Nc1ccc(S(=O)(=O)c2ccc(N)cc2)cc1 | Carbonic anhydrase 1 (CA1, Homo sapiens, UniProt P00915) | enzyme activity, inhibitor, absorbance |  | pH 7.4 | 17100
O=c1n(CCCN2CCN(c3cccc(Cl)c3)CC2)nc2ccccn12 | SLC18A2 | transporter uptake, inhibitor |  |  | 2780
NC(=O)c1nnn(Cc2cc(Cl)c(C(=O)c3ccc(Cl)cc3)c(Cl)c2)c1N | Delta-type opioid receptor (OPRD1, Homo sapiens, UniProt P41143) | cAMP, antagonist |  |  | 1090
COc1ccnc(C[S+]([O-])c2nc3ccc(OC(F)F)cc3[nH]2)c1OC (stereo not shown) | CA2 | enzyme activity, inhibitor, absorbance |  | pH 7.4 | 13800
Fc1c[nH]c2nccc(-c3ccc(C4CCNCC4)cc3)c12 | LATS1 | enzyme activity, inhibitor, radiometric |  |  | 8.8
COc1cc(C)c(/C=C/C(C)=C/C=C/C(C)=C/C(=O)O)c(C)c1C | CA2 | enzyme activity, inhibitor, absorbance |  | pH 7.4 | 12600
OC1(c2ccc(Cl)c(C(F)(F)F)c2)CCN(CCCC(c2ccc(F)cc2)c2ccc(F)cc2)CC1 | SLC18A2 | transporter uptake, inhibitor, radiometric |  | cell membranes | 594
CC(C)[C@H](N)C(=O)OCCOCn1cnc2c(=O)[nH]c(N)nc21 | CA2 | enzyme activity, inhibitor, absorbance |  | pH 7.4 | 9100
O=C1CCc2ccc(OCCCCN3CCN(c4cccc(Cl)c4Cl)CC3)cc2N1 | SLC18A2 | transporter uptake, inhibitor, radiometric |  | cell membranes | 36
